How the values were obtained:
D39A horcolin = biological target: T1, D39A horcolin (Hordeum vulgare, UniProt Q5U9T2, D39A); type: binding, Hordeum vulgare (barley)
T1 sequence (Q5U9T2 1-146 D39A): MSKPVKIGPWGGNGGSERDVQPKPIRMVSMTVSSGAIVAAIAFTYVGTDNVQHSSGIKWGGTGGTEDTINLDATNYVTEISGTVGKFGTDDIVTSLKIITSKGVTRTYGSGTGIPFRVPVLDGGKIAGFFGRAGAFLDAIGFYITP
Method in brief: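 15N-labelled D39A horcolin carried a C-terminal His tag, was expressed in E. coli BL21(DE3) in M9 medium and purified by Ni-NTA. NMR buffer was pH 7.4: 25 mM Tris, 50 mM NaCl, 1 mM EDTA, 0.03% NaN3, 10% D2O. HSQC spectra were taken over 21 methyl-α-D-mannose points from 0 to 914 mM. Sixteen residues were globally lineshape-fitted in TITAN; errors are SD of 100 bootstraps.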

wt horcolin = biological target: T2, wt horcolin (Hordeum vulgare, UniProt Q5U9T2); experiment: 1H-15N HSQC-detected NMR titration with TITAN 2D lineshape modeling, wt horcolin; type: binding, Hordeum vulgare (barley)
T2 sequence (Q5U9T2 1-146): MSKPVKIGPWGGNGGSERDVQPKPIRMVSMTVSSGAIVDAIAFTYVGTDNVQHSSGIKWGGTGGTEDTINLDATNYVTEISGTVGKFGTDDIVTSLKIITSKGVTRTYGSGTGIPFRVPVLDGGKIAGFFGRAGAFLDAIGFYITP

D138A horcolin = biological target: T3, D138A horcolin (Hordeum vulgare, UniProt Q5U9T2, D138A); type: binding, Hordeum vulgare (barley)
T3 sequence (Q5U9T2 1-146 D138A): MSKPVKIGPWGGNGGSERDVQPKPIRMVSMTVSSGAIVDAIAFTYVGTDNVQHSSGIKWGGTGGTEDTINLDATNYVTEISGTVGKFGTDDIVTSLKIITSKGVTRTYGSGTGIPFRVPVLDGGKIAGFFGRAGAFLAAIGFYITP
Method in brief: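 Uniformly 15N-labelled, C-terminally His-tagged D138A horcolin was expressed in E. coli BL21(DE3) in M9 medium and purified on Ni-NTA. Samples were in 25 mM Tris, 50 mM NaCl, 1 mM EDTA, 0.03% NaN3, 10% D2O, pH 7.4. 1H-15N HSQC spectra were recorded at 18 methyl-α-D-mannose concentrations from 0 to 167 mM. Lineshapes of 14 residues were globally fitted in TITAN; errors are SD of 100 bootstrap replicas.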

crystal structure = biological target: the molecule itself; experiment: crystal structure
HIV gp120 = conditions: read-out: equilibrium dissociation constant (Kd); cited from earlier work
HIV-1 = conditions: cited from earlier work

For `CO[C@H]1O[C@H](CO)[C@@H](O)[C@H](O)[C@@H]1O` [mannose, methyl-α-D-mannose], the Kd (D39A horcolin) was 55.6 ± 0.2 mM, the “fold increase of koff at CBS1, D39A versus wt” value (D39A horcolin) was 7 fold and the “fold increase of kon at CBS1, D39A versus wt” value (D39A horcolin) was 2.4 fold. The koff1 (D39A horcolin; CBS1 only, D39A horcolin, two-state model) was “(16.4 ± 0.7) x 10^3 s^-1”, the kon1 (D39A horcolin; CBS1 only, D39A horcolin, from koff and Kd) was “(2.9 ± 0.1) x 10^5 M^-1s^-1” and the “ΔΔG^0 between the two single-site binding events” value (D39A horcolin; D138A (CBS2) versus D39A (CBS1) horcolin) was 1.7 kcal/mol. For the same molecule, the “factor of difference in koff between single-binding-site mutants” value (D39A horcolin; D138A versus D39A horcolin) was 3.3, the “fold difference in kon between single-binding-site mutants” value (D39A horcolin; D138A versus D39A horcolin) was 5.3 fold and the koff1 (wt horcolin; CBS1, wt horcolin, sequential model) was “(2.4 ± 0.2) x 10^3 s^-1”. The kon1 (wt horcolin; CBS1, wt horcolin, sequential model, from koff and Kd) was “(1.19 ± 0.08) x 10^5 M^-1s^-1”, the koff2 (wt horcolin; CBS2, wt horcolin, sequential model) was “(2.5 ± 0.1) x 10^3 s^-1” and the kon2 (wt horcolin; CBS2, wt horcolin, sequential model, from koff and Kd) was “(5.3 ± 0.2) x 10^5 M^-1s^-1”. For the same molecule, the Kd (wt horcolin; Kd1, CBS1, wt horcolin, two-binding-site non-cooperative (NC) model, cluster of four residues) was 59 ± 2 mM, the Kd (wt horcolin; Kd1, CBS1, wt horcolin, two-site sequential binding model, 25 °C, pH 7.4) was 19.9 ± 0.1 mM and the Kd (wt horcolin; Kd2, CBS2, wt horcolin, two-binding-site non-cooperative (NC) model, cluster of four residues) was 7.7 ± 0.1 mM. The Kd (wt horcolin; Kd2, CBS2, wt horcolin, two-site sequential binding model, 25 °C, pH 7.4) was 4.71 ± 0.02 mM, the “binding free energy difference ΔΔG^0 between CBS2 and CBS1” value (wt horcolin; wt horcolin) was 0.85 kcal/mol and the “fold higher affinity for CBS2 than CBS1” value (wt horcolin; wt horcolin, sequential model) was 4.2 fold. For the same molecule, the Kd (D138A horcolin) was 3.2 ± 0.3 mM, the “fold increase of koff at CBS2, D138A versus wt” value (D138A horcolin) was 2 fold and the “fold increase of kon at CBS2, D138A versus wt” value (D138A horcolin) was 3 fold. For the same molecule, the koff2 (D138A horcolin; CBS2 only, D138A horcolin, two-state model) was “(5.0 ± 0.4) x 10^3 s^-1” and the kon2 (D138A horcolin; CBS2 only, D138A horcolin, from koff and Kd) was “(1.6 ± 0.1) x 10^6 M^-1s^-1”.

B1: horcolin (natural protein, Hordeum vulgare (barley))
chain: MSKPVKIGPWGGNGGSERDVQPKPIRMVSMTVSSGAIVDAIAFTYVGTDNVQHSSGIKWGGTGGTEDTINLDATNYVTEISGTVGKFGTDDIVTSLKIITSKGVTRTYGSGTGIPFRVPVLDGGKIAGFFGRAGAFLDAIGFYITP
For B1, the “stoichiometry N” value (crystal structure) was 2.

B2: horcolin: dimeric mannose-specific jacalin-related lectin from Hordeum vulgare (barley), 146 amino acids per protomer (protein)
chain: MSKPVKIGPWGGNGGSERDVQPKPIRMVSMTVSSGAIVDAIAFTYVGTDNVQHSSGIKWGGTGGTEDTINLDATNYVTEISGTVGKFGTDDIVTSLKIITSKGVTRTYGSGTGIPFRVPVLDGGKIAGFFGRAGAFLDAIGFYITP
For B2, the Kd (HIV gp120) is given as 14.4 nM and the HIV-1 neutralization (HIV-1) is given as “has the ability to neutralize HIV-1”.
